Consider 2 compounds from ChEMBL document CHEMBL4043282, “Discovery of the First Potent, Selective, and Orally Bioavailable Signal Peptide Peptidase-Like 2a (SPPL2a) Inhibitor Displaying Pronounced Immunomodulatory Effects In Vivo” (J Med Chem, 2018).

What is called IC50 is the midpoint of a concentration-inhibition curve. One may read the solubility (thermodynamic) as solubility found after equilibrating the solid with the medium.

In brackets after ≈: the same amount, converted by molar mass. Activity calls are given as the source filed them. The rule behind the calls is not given here.

Data set [1] deals with Mus musculus. In words: Immunomodulatory activity in mouse assessed as reduction in follicular B cells in splenocyte at 3 to 30 mg/kg administered via oral gavage bid at 8 and 16 hrs dosing interval between first and second dose respectively for 11 days measured 16 hrs post last dose on day 12 by flow cytometry. Type of data set: functional, organism-based. An outline of the steps: (§1)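 Mice gavaged with compound in 0.5% MC:0.5% Tween or PEG:D5W 3:1. Spleens dissociated in GentleMACS, filtered at 40 μm, ACK red-cell lysis, counted; 1 × 10^6 splenocytes stained 30 min on ice in HBSS/2% FBS/5 mM EDTA with antimouse panels for B-cell subsets (B220, CD21, CD23, IgM, IgD) or dendritic cells (PDCA1, CD11c, MHCII, lineage markers); analyzed on Fortessa flow cytometer.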

In data set [2] the test system is Mus musculus. The data set is described as follows: Immunomodulatory activity in mouse assessed as reduction in transition T1 B cells in splenocyte at 3 to 30 mg/kg administered via oral gavage bid at 8 and 16 hrs dosing interval between first and second dose respectively for 11 days measured 16 hrs post last dose on day 12 by flow cytometry. Format: functional, organism-based. The method in brief: as §1

The target of data set [3] is T1, Signal peptide peptidase-like 2A (Mus musculus, UniProt Q9JJF9).
T1 sequence (Q9JJF9 whole entry): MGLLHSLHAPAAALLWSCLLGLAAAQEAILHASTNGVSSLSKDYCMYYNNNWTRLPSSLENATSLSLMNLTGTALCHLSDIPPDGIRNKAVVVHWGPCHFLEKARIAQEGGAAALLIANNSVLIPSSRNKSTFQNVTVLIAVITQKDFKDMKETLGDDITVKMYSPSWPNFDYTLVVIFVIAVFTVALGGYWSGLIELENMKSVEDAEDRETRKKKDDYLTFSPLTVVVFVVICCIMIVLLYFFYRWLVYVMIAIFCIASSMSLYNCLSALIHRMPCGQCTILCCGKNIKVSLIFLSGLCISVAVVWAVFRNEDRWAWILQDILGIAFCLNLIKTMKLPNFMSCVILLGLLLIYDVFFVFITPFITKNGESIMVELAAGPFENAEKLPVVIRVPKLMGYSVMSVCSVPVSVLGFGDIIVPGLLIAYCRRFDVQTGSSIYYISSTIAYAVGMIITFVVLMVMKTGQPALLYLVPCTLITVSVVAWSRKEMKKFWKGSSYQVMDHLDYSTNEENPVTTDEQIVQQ
The data set is described as follows: Inhibition of mouse SPPL2a expressed in human U2OS cells using EGFP-labeled TNFalpha (1 to 77 residues) NLS as substrate after 24 hrs by Hoechst staining based high content imaging assay. Type of data set: cell-based. The method in brief: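 Stable U-2 OS lines expressing human SPPL2a, SPPL2b or SPP constitutively (mouse SPPL2a line analogous, mouse TNFα(aa1-77)-NTF-EGFP-NLS) with doxycycline-inducible EGFP substrate. 3000 cells/well, 3−4 h, then 11-point inhibitor 100 μM to 1 nM, 0.9% DMSO, 5 μg/mL doxycycline, 24 h 37 °C. PFA fixed, Hoechst nuclei; nuclear minus cytoplasmic EGFP intensity; inhibition vs 0.5 μM reference and DMSO; IC50 by nonlinear regression.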

A short description of data set [4]: Drug uptake in Lewis rat spleen at 30 mg/kg, po bid after 24 hrs by LC/MS/MS analysis. Type of data set: ADME, organism-based. To be noted: read-out: Drug uptake.
Data set [5] can be described thus: Equilibrium solubility of the compound at pH 6.8 after 24 hrs by saturation shake flask based UV-HPLC method. Type of data set: physicochemical. To be noted: buffer.
For data set [6], the system named is Mus musculus. In words: In vivo inhibition of mouse gamma-secretase assessed as effect on Hes1 mRNA level in jejunum up to 100 mg/kg, po administered as single dose by RT-PCR method. Type of data set: organism-based. The method in brief:
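Thymus and jejunum excised into RNALater, 4 °C overnight, washed, frozen at −80 °C; total RNA from 10 mg tissue by MagNA Pure LC; Hes1 measured by TaqMan real-time PCR; significance by two-tailed heteroscedastic Student's t-test.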

The subject of data set [7] is Mus musculus. The data set is described as follows: In vivo inhibition of SPPL2a in mouse assessed as accumulation of CD74/p8 in splenocyte lysate at 150 mg/kg administered via oral gavage as single dose measured 16 hrs post dose by Western blot method. Type of data set: functional, organism-based. An outline of the steps: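 Mice gavaged in 0.5% MC:0.5% Tween or PEG:D5W 3:1. Spleens dissociated, red cells lysed with ACK, 1 × 10^6 cells lysed with protease inhibitors; 18 μg lysate on 10% gel, blotted, CD74 full length and p8 detected with rat anti-mouse CD74 In-1 and Alexa488 anti-rat IgG, LiCor scan; p8/full-length ratio expressed as percent of reference compound ratio.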

`Cc1ncc(F)cc1NC(=O)C[C@H](C(=O)N[C@@H]1C(=O)N2CC3(CC3)CN2C(=O)c2ccccc21)C1CC1`: the result in data set [1] and in data set [2] was Active. For the same compound, the IC50 in data set [3] was 0.18 µM. The concentration at 24 h in data set [4] turned out to be 4.45 µM.
In turn, `Cc1ccccc1NC(=O)C[C@@H](C)C(=O)N[C@@H]1C(=O)N2CCCN2Cc2ccccc21` yielded a thermodynamic solubility at 24 h in data set [5] of 263 µM (≈ 111 µg/mL). The Activity entry in data set [6] was “Non-Toxic”. Moreover, the inhibition result in data set [7] is “Active”.
